# Hits are enriched below; roughly 11% of the tested compounds scored in any of these assays.
# Htt clearance = clearance of mutant huntingtin inclusions, primary screen, imaging, HeLa Exon1htt(103Q)mCFP, confocal imaging; inhibition, % at 1.5 µM; AID 853, 2007; aggregate imaging; zero = plate's median compound well; actives 0.42% (n = 47,000);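 active = inhibition of aggregate fluorescence above about 70%, also judged a hit by eye on the cell image, limit read from the data, passing the limit was not always enough; inconclusive = no rule stated for this call; inactive = not judged a hit on image review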;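 also: cells exposed to compound for three days before fixation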
# RORA act = activators of orphan receptor RORA, primary screen, cell-based, luminescence. Nuclear receptor ROR-alpha (Homo sapiens), P35398. CHO-K1 Gal4-RORA LBD luciferase reporter; percent increase over mock-subtracted basal signal. activation, % at 10 µM. actives 1.5% (n = 65,000). AID 560, 2006;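 active = activation above the mean of all tested compounds plus 3 SD, cut at about 49% in these data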;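 also: 0% = DMSO-treated RORA cells and 100% = added signal equal to DMSO minus mock-transfected cells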
# M1 ag = M1 muscarinic receptor agonists, primary screen, CHO-M1 cells, Fluo-4 calcium, agonist mode; actives 3% (n = 64,000); Fluo-4 calcium fluorescence; stronger effect = higher value; B-score at 10 µM;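 active = fluorescence rise, raw or as B-score row- and column-corrected plate score, outside the 99.7% band of its plate's samples, either direction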
# SF1 activator = activators of human SF-1, primary screen, cell-based, CHO-K1, Gal4-SF-1 LBD, luciferase luminescence | actives 1.9% (n = 65,000) | Steroidogenic factor 1 (Homo sapiens), Q13285 | activation, % at 10 µM | CHO-K1 Gal4-SF-1 LBD luciferase reporter; % increase over DMSO SF-1-specific signal | AID 522, 2006;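 active = activation above the mean activation of all tested compounds plus 3 SD, cut at about 50% in these data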
#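 Material: CHO-K1 cells with Gal4–hSF-1 LBD chimera plus Gal4-driven luciferase / Input: 4,000 CHO-K1 cells per well / Incubation: compound exposure 20 h at 37 °C / Signal: luminescence read 15 min after SteadyLite luciferase reagent, after room-temperature equilibration / Read-out: percent activation versus DMSO / Benchmarks: DMSO negative control and −SF1 background wells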
# M1 antag = antagonists of rat M1 muscarinic receptor; CHO-M1 cells, Fluo-4 calcium, ACh EC80 antagonist mode; stronger effect = lower value; B-score at 10 µM; actives 3.4% (n = 64,000); AID 628, 2007;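 active = calcium fluorescence response, raw or row-and-column corrected B-score, differing from the plate sample mean either way at a set confidence level, mostly lower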
# D1 allo mod = D1 CRE-luciferase signal change, two-sided – cell-based, HEK293 D1, dopamine EC30, D1 allosteric modulator project, primary screen; dopamine EC30 potentiation; actives deviate in either direction; B-score at 10 µM; actives 5.9% (n = 58,000);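 active = luminescence count or its row- and column-corrected plate score outside the 99.7% band of the plate's sample wells, on either side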
# Target sequence (P21728 whole entry, looked up): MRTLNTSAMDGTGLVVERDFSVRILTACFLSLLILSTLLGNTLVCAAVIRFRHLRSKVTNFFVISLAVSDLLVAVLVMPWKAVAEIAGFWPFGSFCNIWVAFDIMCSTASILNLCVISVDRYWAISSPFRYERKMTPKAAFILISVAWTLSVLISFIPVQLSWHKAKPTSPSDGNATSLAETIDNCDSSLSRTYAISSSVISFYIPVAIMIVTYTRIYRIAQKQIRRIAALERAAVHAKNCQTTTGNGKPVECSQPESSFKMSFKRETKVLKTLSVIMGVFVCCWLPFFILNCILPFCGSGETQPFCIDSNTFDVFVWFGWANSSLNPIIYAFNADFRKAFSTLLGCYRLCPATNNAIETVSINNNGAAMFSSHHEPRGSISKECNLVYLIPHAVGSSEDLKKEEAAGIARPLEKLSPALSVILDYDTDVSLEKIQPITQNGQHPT
# M1 ag confirm = rat M1 muscarinic receptor agonists, confirmation, CHO-M1 cells, Fluo-4 calcium, duplicate retest; actives 19% (n = 1,700); shares compounds with M1 ag; fluorescence change (max-min) at 10 µM; AID 1488, 2009; Fluo-4 calcium fluorescence, agonist mode; actives lie on both sides;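 active = fluorescence change differs from the solvent-only DMSO control mean at a set confidence level in both duplicate runs; inconclusive = differs from solvent-only control mean in just one of two runs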;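 also: an EC20 dose of acetylcholine follows compound addition during the same imaging run; raw fluorescence intensity difference in instrument units with no normalization to controls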
# M4 ag counter = agonist activity at rat M4 receptor, confirmation, counter-screen for M1 allosteric modulator project, cell-based, agonist mode. CHO M4/Gqi5 cells, Fluo-4 calcium fluorescence; actives lie on both sides. AID 1741, 2009. actives 9% (n = 1,700). shares compounds with M1 ag. fluorescence change (max-min) at 10 µM;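 active = fluorescence change differing from the plate's solvent-only control wells at 99.7% confidence in both duplicates, whether higher or lower; inconclusive = differs from solvent controls in only one of two duplicates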
# * hit, by the source's call; ? = inconclusive; · = no result shown.
SMILES,Htt clearance,RORA act,M1 ag,SF1 activator,M1 antag,D1 allo mod,M1 ag confirm,M4 ag counter
COc1ccc(-c2noc(-c3ccccc3-c3ccccc3)n2)cc1OC,·,-7,-0.011,19,0,0.63,·,·
O=C1NC(c2ccco2)Nc2sc3c(c21)CCN(Cc1ccccc1)C3 (configuration not stated),26,20,17*,-9,-17*,-0.84,33,21
Cc1ccc(-c2nn(C)c(=O)c3ccccc23)cc1S(=O)(=O)N1CCCC1,-403,-5,0.14,-14,0.54,0.48,·,·
CCC(=O)c1ccc(N2CCN(C(=O)Cc3ccccc3)CC2)c(F)c1,·,-7,0,-12,-0.57,0.94,·,·
O=C(Nc1ccc(F)cc1)N(Cc1ccco1)Cc1cc2cc3c(cc2[nH]c1=O)OCO3,·,24,-2.5*,13,0.79,-0.2,-13,-22
O=S(=O)(c1ccc(Oc2ncnc3scc(-c4ccccc4)c23)cc1)N1CCOCC1,23,13,7*,17,-0.44,·,?,?
COCCCNC(=O)CCCn1c(=O)[nH]c2ccccc2c1=O,0,-11,2*,-7,0.23,0.13,-20,-47
COc1ccccc1NC(=O)Nc1ccnn1Cc1cccs1,·,12,-0.16,4,0.42,-0.45,·,·
O=C(c1cccc2c1C(=O)N(Cc1cccnc1)C2)N1CCN(c2ccccc2)CC1,-111,-14,-0.044,6,0.11,0.36,·,·
COc1cc2ccccc2cc1C(=O)Nc1ccc(N2CCN(C)CC2)cc1,·,59*,5.9*,36,-8*,-2.3,-24*,-47
Cc1nn(-c2ccccc2)c(C)c1C(=O)OC/C(O)=C(\C#N)c1nc2ccccc2[nH]1,·,28,2.9*,4,0.65,-2.1,-21*,-53
Cc1ccc(C2C(C#N)=C(N)Oc3nc(-c4ccccc4)[nH]c32)o1 (configuration not stated),58,-10,3.5*,3,-0.14,·,-24*,-35
CCC(=O)N1CCN(c2ccccc2NC(=O)c2cccc(C)c2)CC1,·,-4,9.8*,11,-0.57,-0.23,-15,?
Cc1cc(NC(=O)c2cncc(Br)c2)n(-c2ccccn2)n1,15,-16,-0.43,-8,-0.53,-0.72,·,·
O=C(NCCc1ccccc1)C1CCCN(S(=O)(=O)c2cccc3nsnc23)C1 (configuration not stated),·,-7,-0.76,-8,0.16,1.8,·,·
O=C(NCC(=O)N(c1ccc2c(c1)OCCO2)C(C(=O)NC1CCCC1)c1ccco1)c1ccco1 (configuration not stated),-29,-6,-0.35,-5,-0.025,0.016,·,·
COc1ccc(-c2noc(N3CCC(C(=O)N4CCN(c5ccccn5)CC4)CC3)n2)cc1,18,7,2.4*,-18,-2.2,-1.5,18,-13
COc1ccccc1C1C(C(=O)c2sc(C)nc2C)=C(O)C(=O)N1CCN1CCOCC1 (configuration not stated),·,-16,-0.3,2,-0.68,-0.23,·,·
COc1cccc(OCCn2cc(C(=O)c3ccco3)c3ccccc32)c1,58,5,5*,-18,-0.058,-1.1,-19,-39
CC(C)(C)NC(=O)c1ccc(NC(=O)C2COc3ccccc3O2)cc1 (configuration not stated),·,-7,-0.82,5,0,·,·,·
CCn1c(SCC(=O)Nc2cc(C)ccc2C)nc2c(c1=O)SC(C)C2 (configuration not stated),·,4,1.3*,-23,0.45,0.78,-17,?
CCOC(=O)C1=C(C)OC(N)=C(C#N)C1c1c(C)nn(-c2ccc(C)cc2)c1Cl (configuration not stated),·,-10,3.4*,8,0.14,-0.96,1,-13
